Series [1] relates to Bacillus subtilis. Put plainly: Antimicrobial activity against Bacillus subtilis DSM 347 after 17 hrs. In kind it is functional. To be noted: DSM 347, 17 h. An outline of the steps: (§1)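 Mid-log cells (OD600 0.4 to 0.5, grown in LB at 37°C, 180 rpm) in LB at 1.6 x 10^6 cells/ml. Soluble peptides were tested in microtiter wells at 100 to 0.05 µM (twofold dilutions). Resin-bound peptides were tested in tubes at 0.5 to 80 mg/ml resin with horizontal shaking. Incubation 37°C, 180 rpm; A600 read at 17 h; triplicate. Resin MICs were converted to mM using peptide loading per mg resin.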

Series [2] has as its system Bacillus subtilis. Description: Bactericidal activity against Bacillus subtilis DSM 347 after 24 hrs. In kind it is functional. As to conditions: DSM 347, 24 h. The gist of the method:
(§2)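 MBC: after the 17 h LB broth dilution growth assay (1.6 x 10^6 cells/ml, 37°C, shaking), 200 µl from wells at or above the MIC was spread on LB agar. Plates were incubated 24 h at 37°C and colonies counted. MBC is the lowest concentration giving no colonies. Triplicate.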

Series [3] deals with Escherichia coli. Description: Antimicrobial activity against Escherichia coli DH5[alpha] after 17 hrs. In kind it is functional. The gist of the method:
as §1

Series [4] concerns Escherichia coli. Description: Bactericidal activity against Escherichia coli DH5[alpha] after 24 hrs. In kind it is functional. An outline of the steps: as §2
Series [5] can be described thus: Cytotoxicity against human RBC assessed as hemolytic activity after 30 mins by spectrophotometry. In kind it is cell-based. To be noted: erythrocyte, 0.5 h. The gist of the method:
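Human RBCs were washed in 10 mM Tris, 150 mM NaCl, pH 7.4 and incubated at 2.5 x 10^8 cells/ml with peptide in 1 ml buffer for 30 min with gentle shaking. Samples were ice-cooled and centrifuged (2,000 x g, 4°C, 5 min); supernatant was diluted in 0.5% NH4OH and read at OD540. 0.5% NH4OH served as 100% lysis. EC25 was taken from dose-response curves.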

In brackets after ≈: the same amount, converted by molar mass. Where a SMILES comes first, the peptide text is derived from it.

The term MIC denotes the lowest concentration that inhibits growth of the organism. As usually defined, the MBC is the lowest tested concentration that kills the bacteria rather than only halting them. A lower MBC goes with more potent killing. As usually defined, the EC25 is the point of the concentration-response curve where the effect stands at 25%. Take `CC[C@H](C)[C@H](NC(=O)CNC(C)=O)C(=O)NCC(=O)N[C@@H](CCCCN)C(=O)N[C@@H](Cc1ccccc1)C(=O)N[C@H](C(=O)N[C@@H](Cc1cnc[nH]1)C(=O)N[C@@H](C)C(=O)N[C@H](C(=O)N[C@@H](CCCCN)C(=O)N[C@@H](CCCCN)C(=O)N[C@@H](Cc1c[nH]c2ccccc12)C(=O)NCC(=O)N[C@@H](CCCCN)C(=O)N[C@H](C(=O)N[C@@H](Cc1ccccc1)C(=O)N[C@H](C(=O)NCC(=O)N[C@@H](CCC(=O)O)C(=O)N[C@H](C(=O)N[C@@H](C)C(=O)N[C@@H](CCCCN)C(=O)N[C@@H](CO)C(N)=O)[C@@H](C)CC)[C@@H](C)CC)[C@@H](C)O)C(C)C)[C@@H](C)CC` (Ac-GIGKFIHAVKKWGKTFIGEIAKS-NH2): the values for the MIC in the series on Bacillus subtilis [1] and in the series on Escherichia coli [3] were 1.6 µM (≈ 4.09 µg/mL) and 3.1 µM (≈ 7.93 µg/mL), respectively. The figures for the MBC against Bacillus subtilis [2] and with Escherichia coli [4] were 1.6 µM (≈ 4.09 µg/mL) and 3.1 µM (≈ 7.93 µg/mL), respectively. The EC25 in series [5] is greater than 400 µM.
On to `CC(=O)N[C@@H](CCCCN)C(=O)N[C@@H](CC(C)C)C(=O)N[C@@H](C)C(=O)N[C@@H](CC(C)C)C(=O)N[C@@H](CCCCN)C(=O)N[C@@H](CC(C)C)C(=O)N[C@@H](C)C(=O)N[C@@H](CC(C)C)C(=O)N[C@@H](CCCCN)C(=O)N[C@@H](C)C(=O)N[C@@H](CC(C)C)C(=O)N[C@@H](CCCCN)C(=O)N[C@@H](C)C(=O)N[C@@H](C)C(=O)N[C@@H](CC(C)C)C(=O)N[C@@H](CCCCN)C(=O)N[C@@H](CC(C)C)C(=O)N[C@@H](C)C(N)=O`, for which the MIC stood at 0.8 µM (≈ 1.53 µg/mL) against Bacillus subtilis [1] and 12.5 µM (≈ 24 µg/mL) against Escherichia coli [3]. The values for the MBC in the series with Bacillus subtilis [2] and against Escherichia coli [4] were 0.8 µM (≈ 1.53 µg/mL) and 12.5 µM (≈ 24 µg/mL), respectively. Further, the EC25 in series [5] was 9.1 µM.
On to `CC[C@H](C)[C@H](NC(=O)CN)C(=O)NCC(=O)N[C@@H](CCCCN)C(=O)N[C@@H](Cc1ccccc1)C(=O)N[C@H](C(=O)N[C@@H](Cc1cnc[nH]1)C(=O)N[C@@H](C)C(=O)N[C@H](C(=O)N[C@@H](CCCCN)C(=O)N[C@@H](CCCCN)C(=O)N[C@@H](Cc1c[nH]c2ccccc12)C(=O)NCC(=O)N[C@@H](CCCCN)C(=O)N[C@H](C(=O)N[C@@H](Cc1ccccc1)C(=O)N[C@H](C(=O)NCC(=O)N[C@@H](CCC(=O)O)C(=O)N[C@H](C(=O)N[C@@H](C)C(=O)N[C@@H](CCCCN)C(=O)N[C@@H](CO)C(N)=O)[C@@H](C)CC)[C@@H](C)CC)[C@@H](C)O)C(C)C)[C@@H](C)CC` (H-GIGKFIHAVKKWGKTFIGEIAKS-NH2), for which the values for the MIC against Bacillus subtilis [1] and in the series on Escherichia coli [3] were 1.6 µM (≈ 4.02 µg/mL) and 0.8 µM (≈ 2.01 µg/mL), respectively. For the same molecule, the MBC turned out to be 1.6 µM (≈ 4.02 µg/mL) in the series on Bacillus subtilis [2] and 0.8 µM (≈ 2.01 µg/mL) with Escherichia coli [4]. Besides, in series [5], the EC25 is 334 µM.
As for `CC(C)C[C@H](NC(=O)[C@H](C)NC(=O)[C@H](CCCCN)NC(=O)[C@H](CC(C)C)NC(=O)[C@H](C)NC(=O)[C@H](CC(C)C)NC(=O)[C@H](CCCCN)NC(=O)[C@H](CC(C)C)NC(=O)[C@H](C)NC(=O)[C@H](CC(C)C)NC(=O)[C@@H](N)CCCCN)C(=O)N[C@@H](CCCCN)C(=O)N[C@@H](C)C(=O)N[C@@H](C)C(=O)N[C@@H](CC(C)C)C(=O)N[C@@H](CCCCN)C(=O)N[C@@H](CC(C)C)C(=O)N[C@@H](C)C(N)=O`, the figures for the MIC against Bacillus subtilis [1] and against Escherichia coli [3] were 0.8 µM (≈ 1.5 µg/mL) and 1.6 µM (≈ 3 µg/mL), respectively. In addition, the MBC amounted to 0.8 µM (≈ 1.5 µg/mL) with Bacillus subtilis [2] and 1.6 µM (≈ 3 µg/mL) with Escherichia coli [4]. Also, the EC25 in series [5] turned out to be 13.1 µM.

These data come from ChEMBL document CHEMBL1629652, “Immobilization reduces the activity of surface-bound cationic antimicrobial peptides with no influence upon the activity spectrum” (Antimicrob Agents Chemother, 2009).
